# Hits are enriched below; roughly 3.5% of the tested compounds scored in any of these assays.
# MrgX1 agonist = activates human MrgX1 receptor signaling; 0.44% of 310,000 active; B-score at 10 µM; AID 588627; MrgX1-HEK293 cells, Fluo-4 calcium fluorescence, agonist mode; stronger effect = higher value; Q96LB2;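 active = calcium response B-score plate-corrected fluorescence ratio at least 3 library SD, with starting fluorescence B-score inside 5 SD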
# Target sequence (Q96LB2 whole entry, looked up): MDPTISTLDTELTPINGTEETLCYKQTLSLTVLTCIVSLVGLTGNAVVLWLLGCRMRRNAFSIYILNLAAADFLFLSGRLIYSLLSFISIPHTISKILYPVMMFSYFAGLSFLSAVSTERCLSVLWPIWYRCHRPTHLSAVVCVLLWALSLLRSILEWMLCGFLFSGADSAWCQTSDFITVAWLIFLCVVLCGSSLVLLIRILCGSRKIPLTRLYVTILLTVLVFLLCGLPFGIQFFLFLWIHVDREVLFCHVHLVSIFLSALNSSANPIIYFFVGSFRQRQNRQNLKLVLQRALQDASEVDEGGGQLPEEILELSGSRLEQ
#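 Material: MrgX1-expressing HEK293 cells; input: 15,000 cells per well; doses: test compound given as first of three sequential additions; schedule: overnight plating before 1 h dye loading; technique: Fluo-4 NW calcium-flux fluorescence, kinetic read; evaluation: baseline-normalised fluorescence change ratio, B-scored; control set: plate-wise positive and negative controls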
# RGS4 act = potentiators or activators of RGS4. HEK293 M3R/inducible RGS4, carbachol calcium flux Fluo4; stronger effect = lower value. B-score at 10 µM. 0.92% of 310,000 active. AID 463111;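 active = B-score of the integrated calcium signal more than 4 SD below the library mean, with starting fluorescence not abnormally high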;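 note: negative B-score means reduced calcium response which marks RGS4 activation or potentiation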
#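 Also added: carbachol at ECmax as muscarinic agonist stimulus; Assay system: HEK293 cells with stable M3R and inducible RGS4; Timing: overnight RGS4 induction, 30 min dye load 37 °C, 20 min compound RT; Measured by: Fluo4-AM (2 µM) calcium-flux fluorescence, kinetic read.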
# MrgX1 antag = antagonists of human MrgX1 receptor | B-score at 10 µM | AID 588676 | MRGX1-HEK293 calcium flux, Fluo-4, BAM8-22 antagonism; stronger effect = lower value | 1.3% of 310,000 active;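 active = calcium-response B-score plate-corrected more than 3 library SD below zero, starting fluorescence within 5 deviations, no agonist response on first addition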;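 note: peak minus trough fluorescence over baseline after final BAM8-22 challenge near maximal dose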
# RGS4 inh = human RGS4 inhibition | P49798 | HEK293 M3R/RGS4 inducible, Fluo-4 calcium flux; stronger effect = higher value; triggered by carbachol at its EC20 | B-score at 10 µM | 0.45% of 310,000 active;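 active = B-score, a plate-corrected calcium signal, over three deviations above library mean, with baseline fluorescence within five deviations of library mean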;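 note: RGS4 expression induced by doxycycline in cells with stable M3 receptor; B-score is computed from the integrated fluorescence ratio over baseline after carbachol; higher B-score means a larger calcium signal and so more RGS4 inhibition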
# Target sequence (P49798 whole entry, looked up): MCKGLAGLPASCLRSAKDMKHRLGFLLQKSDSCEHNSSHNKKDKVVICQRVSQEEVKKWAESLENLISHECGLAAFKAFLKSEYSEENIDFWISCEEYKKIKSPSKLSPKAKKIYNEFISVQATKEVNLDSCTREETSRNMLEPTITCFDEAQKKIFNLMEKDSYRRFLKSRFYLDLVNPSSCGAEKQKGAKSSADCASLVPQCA
# MrgX1 allo act = allosterically activates human MrgX1 receptor signaling; B-score at 10 µM; AID 588675; Q96LB2; 0.63% of 310,000 active; MrgX1-HEK293, Fluo-4 calcium flux, FDSS; stronger effect = higher value;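 active = plate-corrected calcium response at least 3 library SD above typical, normal starting fluorescence, not activating the receptor alone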;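 note: compound read alongside a low EC10 to EC30 dose of BAM8-22 agonist; peak minus trough fluorescence over baseline measured at the second addition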
# MrgX1 antag conf = human MrgX1 receptor antagonism, re-confirmation screen; 19% of 2,300 active; remaining BAM8-22 calcium response % of control (stronger effect = lower value), % at 10 µM; shares compounds with MrgX1 antag; MrgX1-HEK293, BAM8-22 calcium flux, Fluo-4; stronger effect = lower value;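 active = remaining agonist calcium response no higher than 100% minus 3 SD of agonist-only control wells, with starting fluorescence near control levels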;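 note: agonist BAM8-22 given at a near maximal EC90 to ECmax level; peak minus minimum fluorescence divided by baseline after agonist addition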
# HEK293 Ca flux = MrgX1 antagonist counter-screen hit in parental HEK293 cells | shares compounds with MrgX1 antag | fluorescence ratio F(max-min)/F0 at 10 µM | 2% of 4,000 active | Fluo-4 calcium fluorescence, FDSS;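 active = duplicate-averaged calcium fluorescence ratio at least three times the standard deviation of buffer wells, a nonspecific response in parental cells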
# HEK293 Ca counter = counter-screen for MrgX1 allosteric activators: effect in parental HEK293 cells | shares compounds with MrgX1 antag | parental HEK293 calcium flux, Fluo-4 fluorescence ratio; stronger effect = higher value | fluorescence ratio F(max-min)/F0 at 10 µM | 0.4% of 4,000 active | AID 624114;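 active = calcium fluorescence ratio, averaged over duplicates, at least 3 SD of the buffer-well ratio, meaning a nonspecific response in receptor-free cells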;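 note: untransfected parental HEK293 lacking MrgX1 used as counterscreen for MrgX1 allosteric activators; fluorescence change taken during the second addition on a kinetic imager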
# HEK293 Ca cntr2 = counter-screen for MrgX1 activators: effect in parental HEK293 cells; shares compounds with MrgX1 antag; Fluo-4 calcium fluorescence (FDSS); stronger effect = higher value; fluorescence ratio F(max-min)/F0 at 10 µM; 8.7% of 4,000 active;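 active = calcium fluorescence ratio at least three times the spread of buffer wells, meaning a non-specific response in parental cells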
# Numbers stand for hits; i = inactive; nt = no result shown.
SMILES,MrgX1 agonist,RGS4 act,MrgX1 antag,RGS4 inh,MrgX1 allo act,MrgX1 antag conf,HEK293 Ca flux,HEK293 Ca counter,HEK293 Ca cntr2
Cc1ncoc1C(=O)N1CCCC(C(=O)c2cccc(OC(C)C)c2)C1 (stereo unspecified),i,i,-6.1,i,i,i,i,i,i
CCCNC(=O)c1ccc2nc(-c3ccccc3)c(-c3ccccc3)nc2c1,i,i,-5.3,i,i,i,i,i,i
COc1cc(/C=N\Nc2nncn2N)ccc1OC(C)=O,i,i,i,i,i,nt,nt,nt,nt
CCOC(=O)c1c(NC(=O)COC(=O)c2ccc(O)cc2)sc(C(=O)NC)c1C,i,i,i,i,i,nt,nt,nt,nt
O=C(NCc1ccc(Cl)cc1Cl)C1CCN(S(=O)(=O)c2ccc3c(c2)OCCCO3)CC1,i,i,-7.1,i,i,i,i,i,i
CC(OC(=O)c1nccnc1N)C(=O)Nc1ccc(S(=O)(=O)N2CCCC2)cc1 (stereo unspecified),i,i,i,i,i,nt,nt,nt,nt
O=C(NS(=O)(=O)c1ccc(Cl)cc1)c1ccccc1,i,i,-4.9,i,i,i,i,i,i
O=C(NC(=S)NC1CCN(Cc2ccccc2)CC1)c1ccc(F)cc1,i,i,i,i,i,nt,nt,nt,nt
Cc1c(C(=O)Nc2ccccc2F)sc2ncn(CC(=O)N3CCOCC3)c(=O)c12,i,i,i,i,i,nt,nt,nt,nt
COc1ccc(N2C(=O)CCC(C(=O)N3CCOCC3)C2c2ccc(F)cc2)cc1 (stereo unspecified),i,i,-4.76,i,i,i,i,i,i
CCN1CCN(CC(=O)N2c3ccccc3Sc3ccccc32)CC1,i,i,-5.1,i,i,i,i,i,i
O=C(c1nc2ccccc2s1)N1CCSCC1,i,i,-10,i,i,i,i,i,i
COc1ccccc1N=Cc1c(C)c(C#N)c2[nH]c3ccccc3n2c1=O,i,i,-6.2,i,i,i,i,i,i
Cc1ccc(C)c(S(=O)(=O)N2CCN(C(=O)c3cccnc3)CC2)c1,i,i,-11,i,i,i,i,i,i
O=C(COC(=O)/C=C/c1cccs1)NC1CC1,i,i,i,i,i,nt,nt,nt,nt
CCc1nnc2sc(-c3ccc(NC(=O)c4ccco4)cc3)nn12,i,i,-8.1,i,i,i,i,i,i
Cc1onc(-c2c(Cl)cccc2Cl)c1C(=O)N1C=CC(C(F)(F)F)=NCC1,i,i,-9.2,i,i,i,i,i,i
COc1ccc(CC(=O)OCC(=O)NCc2ccco2)cc1OC,i,i,-5.3,i,i,i,i,i,i
Cc1ccc(C(=O)NC(=S)Nc2ccc(N3CCOCC3)cc2)c(C)c1,i,i,-5.41,i,i,i,i,i,i
O=C1C(=O)N(Cc2cccnc2)C(c2ccccn2)/C1=C(/O)c1ccc(F)cc1 (stereo unspecified),i,i,-5.13,i,i,i,i,i,i
COc1cc(C(=O)NNC(=O)c2ccccc2Br)ccc1OCC(=O)N1CCOCC1,i,i,i,i,i,nt,nt,nt,nt
O=C1CC(C(=O)Nc2nccs2)C(c2ccccc2)O1 (stereo unspecified),i,i,-6.3,i,i,i,i,i,i
O=C(Nc1ccccc1C(=O)O)c1cc(S(=O)(=O)Nc2ccccc2)ccc1Cl,i,i,i,i,i,nt,nt,nt,nt
COc1ccc(N2CCN(C(CNC(=O)C3CCCCC3)c3ccco3)CC2)cc1 (stereo unspecified),i,i,i,i,i,nt,nt,nt,nt
COc1cccc(CC2(CO)CCCN(Cc3c(C)cc(C)cc3-n3cccn3)C2)c1 (stereo unspecified),i,i,i,i,i,nt,nt,nt,nt
SMILES,MrgX1 agonist,RGS4 act,MrgX1 antag,RGS4 inh,MrgX1 allo act,MrgX1 antag conf,HEK293 Ca flux,HEK293 Ca counter,HEK293 Ca cntr2
CCN=C1SC(C(=O)Nc2cc(Cl)cc(Cl)c2)CC(=O)N1CC (stereo unspecified),i,i,-5.27,i,i,i,i,i,i
CCOc1ccccc1N1CCN(C(=O)c2ccncc2)CC1,i,i,i,i,i,nt,nt,nt,nt
O=C(NCCCN1CCCCCC1)c1ccc2c(Cl)c3c(nc2c1)CCCC3,i,i,i,i,i,nt,nt,nt,nt
Cc1ccc(C)c(OCCC(=O)OCC(=O)NC2CCS(=O)(=O)C2)c1 (stereo unspecified),i,i,-5.5,i,i,i,i,i,i
CCOC(=O)c1c(O)c2ccccc2n(CC)c1=O,i,i,i,i,i,nt,nt,nt,nt
Cc1cc(Nc2ccccc2)n(C(=O)c2ccccc2)n1,i,i,-6.82,i,i,i,i,i,i
CC(NC(=O)CSc1nc2ccc(N)cc2s1)c1ccccc1 (stereo unspecified),i,i,-5.5,i,i,i,i,i,i
CN1C(=O)/C(=C/c2ccc(OCc3ccc(F)cc3)cc2)N(C)C1=S,i,i,i,i,i,nt,nt,nt,nt
CN(c1ccccc1)S(=O)(=O)c1ccc(NC(=O)c2nc(S(C)(=O)=O)ncc2Cl)cc1,i,i,-5.7,i,i,i,i,i,i
O=C(Nc1cccc(F)c1)Nc1cccc(Cl)c1,i,i,-5.1,i,i,65%,i,i,i
CCn1c(=NC(=O)CN2C(=O)CCC2=O)sc2c(OC)ccc(OC)c21,i,i,-8.23,i,i,i,i,i,i
COc1ccc(S(=O)(=O)N(C)C)cc1NCC(=O)Nc1cccc(C#N)c1,i,i,i,i,i,nt,nt,nt,nt
CCOC(=O)C1=C(c2ccccc2)NC(=O)NC1c1ccc(OC)cc1OC (stereo unspecified),i,i,i,i,i,nt,nt,nt,nt
O=C(O)CCCC(=O)NNC(=O)c1cccc(Br)c1,i,i,i,i,i,nt,nt,nt,nt
COc1ccc(-c2cnnc(N/N=C/c3ccc(O)cc3)n2)cc1,i,i,i,i,i,nt,nt,nt,nt
COc1cc(/C=C2\SC(=S)N(NS(=O)(=O)c3ccccc3)C2=O)cc(OC)c1OC,i,i,i,i,i,nt,nt,nt,nt
CCCCCCCCCCOC(=O)Cn1c(COc2ccccc2OC)[n+](C)c2ccccc21,i,-8.4,-11,i,i,59%,i,i,i
Cc1ccc(OCC(=O)NNC(=O)C2CCN(c3ncnc4sc(C)c(C)c34)CC2)cc1,i,i,i,i,i,nt,nt,nt,nt
Cc1ccccc1CC(=O)N1CC(C)OC(C)C1 (stereo unspecified),i,i,i,i,i,nt,nt,nt,nt
COC(=O)c1sc(NC(=O)c2ccc(Cn3cc(Cl)cn3)o2)c(C#N)c1C,i,i,-4.57,i,i,i,i,i,i
O=C(NCc1cccs1)c1cc2ccccc2o1,i,i,-7.5,i,i,i,i,i,i

# High-throughput results as filed in PubChem.
